Consider 32 molecules from ChEMBL document CHEMBL1123034 (J Med Chem, 1985).

As usually defined, the Kd is a measure of binding affinity in units of concentration.

In assay [1] the target is Neuronal acetylcholine receptor. Description: Compound was evaluated for ability to enhance the binding of (+/-)-[3H]nicotine to the rat brain P2 fraction at binding site 1. Format: tissue-based. The method, boiled down: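 Whole-brain P2 fraction from female Sprague-Dawley rats (200–300 g), prepared at 4 °C, ~2 mg protein per tube. Triplicates, usually four homogenates. Enhancement assessed by two-way ANOVA or pooled t-test.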

Assay [2] shares this target. In kind it is tissue-based, Brain.
Assay [3] deals with T1, Neuronal acetylcholine receptor (Rattus norvegicus) (UniProt P04757+P09483+P12389+P12390+P12392+P43144+Q9JLB5+P12391+P43143+P20420+Q05941).
The target in assay [4] is Neuronal acetylcholine receptor. Briefly: Compounds was evaluated in vitro for ability to enhance and inhibit the binding of (+/-)-[3H]nicotine to the rat brain P2 fraction at binding site 1; 10e-10-10e-3. The method, boiled down: (§1)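 Whole-brain P2 fraction from female Sprague-Dawley rats (200–300 g), prepared at 4 °C, ~2 mg protein per tube. […] Nonspecific binding defined with 10^-2 M (-)-nicotine. Triplicates, usually four homogenates. Enhancement assessed by two-way ANOVA or pooled t-test.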

Assay [5] concerns the target T1, Neuronal acetylcholine receptor (Rattus norvegicus). Description: Compounds was evaluate for their ability to enhance (+/-)-[3H]nicotine binding at a dose range 10 E -10 - 10 E -6 M was reported. Format: protein-complex assay. The method, boiled down: as §1
The target of assay [6] is Neuronal acetylcholine receptor. Format: tissue-based, Brain. This is another data set of the same source.
For assay [7], the target named is T1, Neuronal acetylcholine receptor (Rattus norvegicus). Description: Compounds was evaluated for their ability to enhance (+/-)-[3H]nicotine binding at a dose range 10 E -9 - 10 E -6 M was reported. Format: protein-complex assay. The essentials:
(§2)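 Bound ligand collected on poly-L-lysine-soaked glass-fibre filters, washed with cold Hepes and counted by liquid scintillation. Nonspecific binding defined with 10^-2 M (-)-nicotine. Triplicates, usually four homogenates. Enhancement tested by two-way ANOVA with linear/quadratic dose components, or pooled t-test.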

The target is the same in assay [8]. Description: Compounds was evaluate for their ability to enhance (+/-)-[3H]nicotine binding at a dose range 10 E -10 - 10 E -5 M was reported. In kind it is protein-complex assay. The method, boiled down: as §1
Assay [9] addresses Neuronal acetylcholine receptor.
Assay [10] has as its target T1, Neuronal acetylcholine receptor (Rattus norvegicus). The source holds these as a separate data set.
Assay [11] has the same target. This is another data set of the same source.
For assay [12] the target is unchanged. Description: Compounds was evaluate for their ability to enhance (+/-)-[3H]nicotine binding at a dose range 2.5*10e-9-2.5*10e-5 M was reported. In kind it is protein-complex assay. The method, boiled down:
as §1

Assay [13] shares this target. Description: Compounds was evaluate for their ability to enhance (+/-)-[3H]nicotine binding at a dose range 10 E -10 - 10 E -7 M was reported. In kind it is protein-complex assay. The essentials: as §2
The target is the same in assay [14]. Briefly: Compounds was evaluate for their ability to enhance (+/-)-[3H]nicotine binding at a dose range 10 E -8 - 10 E -4 M was reported. Format: protein-complex assay. The essentials: as §1
For assay [15] the target is unchanged. Description: Compounds was evaluate for their ability to enhance (+/-)-[3H]nicotine binding at a dose range 10 E -12- 10 E -5 M was reported. Format: protein-complex assay. The essentials: as §1
The target is the same in assay [16]. This is another data set of the same source.
Assay [17] has the same target. The source holds these as a separate data set.

In the case of `Cc1cccnc1` [3-METHYLPYRIDINE], the Kd in [1] is 1800 µM. With `CN1CCC(O)CC1`, in [2], the Kd is 3400 µM. For the same molecule, in assay [3], the Mean enhancement of binding was found to be 13. Turning to `CC1CCCCN1` (stereo not given), the Kd is 3200 µM in assay [2] and less than 0.0001 µM in [4]. With `C1CCNC1` [PYRROLIDINE], the Mean enhancement of binding in [5] was 4.5. Turning to `C1CCNCC1` [PIPERIDINE], the Kd in assay [2] was 0.12 µM; in [6] it was 69 µM. For the same molecule, in assay [7], the Mean enhancement of binding came out at 10.3.

`OC1CCCNC1` (stereo not given) returned a Kd in assay [2] of 820 µM. Besides, the Mean enhancement of binding in assay [3] worked out at 8.6. Take `CCc1cccnc1`: binding in assay [2] was put at a Kd of 9.5 µM. Further, the Mean enhancement of binding in assay [5] stood at 5.4.

Turning to `Oc1ccccn1`, the Kd in assay [2] is 880 µM. Besides, the Mean enhancement of binding in [3] is 10.

`CCCC1CCCCN1` (stereo not given) registered a Kd in [2] of 97 µM. `CN1CCCCC1`: the Kd in [2] turned out to be 1200 µM. Besides, the Mean enhancement of binding in [8] turned out to be 10. `CN1CCCC1` [N-METHYL PYRROLIDINE (NMP)] displayed a dissociation constant Kd in assay [2] of 52 µM. In addition, the Mean enhancement of binding in assay [5] was found to be 4.1. Regarding `OC1CCNCC1`, the affinity in assay [2], expressed as Kd, was 3000 µM. Also, in assay [3], the Mean enhancement of binding was 4.

Consider `CCc1ccncc1`, for which the Kd in [2] was 87 µM. In the case of `CC1CCNCC1`, in [2], binding was characterised by a dissociation constant (Kd) of 3900 µM. Further, in [3], the Mean enhancement of binding turned out to be 6.1. As to `Cc1ccncc1`, binding in assay [2] was put at a Kd of 2200 µM. Moreover, the Mean enhancement of binding in assay [3] came out at 6.6. Turning to `Cc1ccccn1`, the Kd in [2] is 0.05 µM; in [9], 64000 µM. The Mean enhancement of binding in assay [10] came to 20.7. The molecule `CCCc1ccccn1` displayed a Kd in assay [2] of 1.7 µM. Moreover, the Mean enhancement of binding in [8] worked out at 15.2. As to `CN1CCC[C@H]1c1cccnc1`, in [11], the Mean enhancement of binding turned out to be 4.7. With `CNC1(C)C2CCC(C2)C1(C)C` (stereo not given), in assay [12], the Mean enhancement of binding worked out at 16.4.

`Nc1ccccn1` [2-AMINOPYRIDINE] displayed a Kd in [2] of 200 µM. In [13], the Mean enhancement of binding came to 12.4. For the molecule `Cc1cccc(C)n1`, the Kd in assay [2] is 10000 µM. In [3], the Mean enhancement of binding is 3.1. In the case of `CCN1CCCCC1`, in assay [2], binding was put at a Kd of 3.3 µM. In [5], the Mean enhancement of binding turned out to be 23.

In assay [2], `ON1CCCCC1` returned a Kd of 6000 µM. The Mean enhancement of binding in [14] was determined as 8.5. For `CN1C(=O)CCC1c1cccnc1` (stereo not given), the dissociation constant (Kd) in [2] is 4700 µM; in assay [1], 0.62 µM. As for `CN1[C@@H]2CC[C@H]1C[C@@H](OC(=O)C(CO)c1ccccc1)C2` (stereo not given in full), the Mean enhancement of binding in [15] is 14.9. `CCC1CCCCN1` (stereo not given) had a Kd in assay [2] of 7900 µM. For `CCc1ccccn1`, the Kd in [2] was found to be 100 µM. Also, the Mean enhancement of binding in assay [5] stood at 10.9. With `Nc1cccnc1`, the affinity in [2], expressed as Kd, was 380 µM. Moreover, in [5], the Mean enhancement of binding amounted to 2.4. Turning to `c1ccncc1` [PYRIDINE], the Kd in [2] turned out to be 3300 µM. In the case of `CN1[C@@H](CC(=O)c2ccccc2)CCC[C@H]1C[C@H](O)c1ccccc1`, the Mean enhancement of binding in [16] worked out at 18.2. `CC1CCCNC1` (stereo not given): binding in [2] was put at a Kd of 890 µM. Further, the Mean enhancement of binding in assay [3] is 5.2. For the molecule `C[N+](C)(C)CCOC(N)=O`, the Mean enhancement of binding in assay [17] was found to be 15.
